PglD inh – C. jejuni PglD acetyltransferase inhibitors, primary screen, biochemical, DTNB colorimetric, single point | actives 0.098% (n = 360,000) | inhibition, % at 12.5 µM | UDP-N-acetylbacillosamine N-acetyltransferase PglD (Campylobacter jejuni) | AID 602405, 2012 | purified PglD enzyme, DTNB colorimetric CoA detection; in the data active = inhibition above about 16%, passing the limit was not always enough
C2C12 statin – suppressors of statin myotoxicity in C2C12 myotubes, primary screen, cell-based, single point, plate reader; C2C12 myotubes + simvastatin, ATP luminescence, 48 h; scaled: DMSO 0, geranylgeraniol control 100; rescue of ATP level, % at 7.49 µM; actives 0.78% (n = 330,000); AID 602340, 2012;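 active = mean ATP rescue above about 67%, or every replicate alone reaching that limit, limit read from the data, passing the limit was not always enough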;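 also: myotubes were challenged with 10 µM simvastatin during compound exposure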
E-selectin induc – E-selectin induction in HUVECs, primary screen, imaging, HUVEC, immunofluorescence imaging, single point | normalized: neutral wells 0, TNF-alpha wells 100 | activation, % at 7.58 µM | actives 0.37% (n = 260,000) | AID 686992, 2013;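 active = mean E-selectin-positive cell signal at least 10% of the positive control, reached in at least 60% of replicates, without over 20% cell loss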
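System: HUVEC / Compound: single concentration / Signal: immunofluorescence imaging / Read-out: percent E-selectin-positive cells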
DENV2 CPE – inhibitors of DENV2 cytopathic effect, primary screen, cell-based, plate reader, single concentration; DENV2-infected cells, cytopathic effect rescue; AID 651640, 2012; actives 1.7% (n = 350,000); CPE inhibition, % at 9.99 µM; in the data active = CPE inhibition above about 20%, passing the limit was not always enough; tested in BHK-21 cells;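 also: 0% = median of neutral control wells and 100% = median of positive control wells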
Xi reactivation – activators of inactive X chromosome reactivation, primary screen, imaging, XiGFP fibroblasts, GFP high-content imaging, set 2. XiGFP mouse fibroblasts, % GFP-positive cells imaging, 3 d; cells co-treated with 5-aza-dC sensitizer; scaled so ellipticine positive control = 100%. activation, % at 7.58 µM. actives 0.055% (n = 360,000). AID 743238, 2013;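 active = mean normalized replicate activation at least 10% and every replicate at or above 10%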;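 also: 0% = median of on-plate neutral control wells and 100% = ellipticine 6 µM median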
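assay system = SV40-immortalized XiGFP fibroblast cells, line 68-5-11 | buffer or medium = DMEM plus 5-aza-dC sensitizer | doses = single-point pinned compound dosing | times = 3-day compound exposure, then 15 min fixation at room temperature | benchmarks = positive control ellipticine, 6 µM final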
FGF22 binding – binders of human FGF22 protein, primary screen, FGF22 synaptogenesis inhibitor project, biophysical, thermal shift, single point. actives 1.5% (n = 340,000). activity (Tm shift, normalised), % at 9.99 µM. recombinant FGF22 thermal shift, SYPRO orange fluorescence; percent of sucrose octasulfate shift, DMSO zero. Fibroblast growth factor 22 (Homo sapiens), Q9HCT0;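 active = mean Tm shift, scaled 0 neutral to 100 positive control, at about 1.3% or above, every replicate too, limit read from the data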
Target sequence (Q9HCT0 whole entry, looked up): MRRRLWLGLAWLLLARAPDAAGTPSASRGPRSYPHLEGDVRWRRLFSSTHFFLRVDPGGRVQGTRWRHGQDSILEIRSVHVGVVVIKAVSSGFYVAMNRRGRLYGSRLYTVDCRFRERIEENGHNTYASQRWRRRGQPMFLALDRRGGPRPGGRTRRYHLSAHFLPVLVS
Numbers without * were called inactive; nt = not tested or not shown. Hits are enriched below; roughly 3.3% of the tested compounds scored in any of these assays.

SMILES	PglD inh	C2C12 statin	E-selectin induc	DENV2 CPE	Xi reactivation	FGF22 binding
CN(C)CC(=O)N1CC[C@@H]2[C@H]1c1cc(-c3ccccc3F)ccc1N(C)[C@@H]2CO	1.3	-8.9	0.0	48.7*	0.1	0.4
C[C@H]1CN([C@@H](C)CO)C(=O)c2cc(NS(=O)(=O)c3ccc(F)cc3)ccc2O[C@H]1CN(C)S(=O)(=O)c1ccc(F)cc1	4.8	28.0	0.0	-2.3	0.3	-0.3
Nc1cccc2cc(S(=O)(=O)O)ccc12	-3.0	2.6	0.3	3.7	0.0	0.0
CC(C)NC(=O)COC(=O)c1ccc(Oc2ccccc2)cc1	1.6	7.9	nt	nt	nt	nt
O=C(O)c1cc(N2CCCCC2)nc2ccccc12	-0.2	18.2	0.0	-0.3	0.0	43.2*
CCC(C)CCN1C(N(C)C)=NC[C@@H]1C (stereo not given in full)	-0.8	149.0*	-0.5	nt	0.0	0.0
O=C(N/N=C/c1ccccc1[N+](=O)[O-])c1ccc(CN2CCOCC2)cc1	nt	nt	nt	-1.5	0.0	0.0
C[C@H]1CN([C@@H](C)CO)C(=O)Cc2cc(NC(=O)CCCCCC(=O)Nc3ccccc3N)ccc2O[C@H]1CN(C)Cc1ccccc1	2.2	73.4*	0.1	10.7	0.3	-0.3
COc1cccc(/C=C/c2nc3c(cnn3-c3ccccc3)c(=O)[nH]2)c1	nt	nt	0.2	-6.1	0.0	0.6
C[C@H](CO)N1C[C@H](C)[C@H](CN(C)Cc2ccccn2)Oc2cc(-c3ccc(C#N)cc3)ccc2S1(=O)=O	-3.1	-5.0	-0.2	-5.8	0.0	0.0
C[C@H](CO)N1C[C@H](C)[C@@H](CN(C)Cc2ccccn2)Oc2cc(C3=CCCC3)ccc2S1(=O)=O	-1.7	-31.4	-0.3	-3.3	0.5	-0.4
CCC/C(C#Cc1ccc(N(C)C)cc1)=C1/c2ccccc2C(=O)N1c1ccccc1	-10.9	7.3	0.0	12.5	4.5	0.1
C[C@@H]1CN([C@H](C)CO)S(=O)(=O)c2ccc(-c3ccncc3)cc2O[C@H]1CN(C)C(=O)C1CCC1	nt	-10.3	0.6	nt	-0.1	nt
C/C(=N/NC(=O)c1cc(-c2ccc(Br)s2)[nH]n1)c1ccco1	nt	nt	nt	4.3	0.0	1.4*
CCOc1cc(CNn2nnnc2N)ccc1OCC(=O)NC(C)(C)C	4.9	83.0*	nt	nt	nt	nt
O=C(CC(C(=O)O)P(=O)(c1ccccc1)c1ccccc1)c1ccccc1 (stereo not given)	7.2	-6.1	0.6	-2.2	0.0	43.0*
C[C@@H]1CCCCO[C@@H](CN(C)C(=O)CCCN(C)C)[C@H](C)CN([C@H](C)CO)C(=O)c2cc(NC(=O)Cc3ccccc3)ccc2O1	-1.1	nt	nt	-1.9	0.0	-0.9
CO[C@H]1CN(C)C(=O)c2ccc(NC(=O)C3CCCC3)cc2OC[C@@H](C)N(CC2CC2)C[C@H]1C	0.1	0.6	0.0	-3.3	-0.1	0.0
Cc1ccc(C)c(Cn2nnc3c(=O)[nH]c(C4CCCN(C(=O)CC(C)C)C4)nc32)c1 (stereo not given)	5.5	85.4*	nt	3.6	nt	0.1
C[C@@H]1CN([C@@H](C)CO)C(=O)Cc2cc(NC(=O)CCC(F)(F)F)ccc2O[C@H]1CN(C)CC1CC1	3.2	-15.5	-0.1	2.5	0.2	0.4
CC(=O)Nc1ccc(C(=O)OCc2ccc(F)cc2)cc1	nt	nt	nt	6.0	0.0	43.2*
CCCCN1C(=O)C(CC(=O)NC2CC2)CC(C(=O)N(CC)CC)=C1C (stereo not given)	-1.8	4.2	-0.2	22.9*	0.0	43.0*
CCCCNC(=O)C[C@@H]1C[C@@]2(C(=O)OC)CCCCC=C2N(CCC2=CCCCC2)C1=O	nt	nt	-0.1	80.4*	0.0	0.0
C[C@@H]1CN([C@@H](C)CO)S(=O)(=O)c2ccc(/C=C/c3ccccc3)cc2O[C@H]1CN(C)C(=O)CN1CCOCC1	-7.3	21.6	-0.1	3.8	-1.0	-0.1
C[C@H]1CN([C@@H](C)CO)C(=O)c2cc(C#CC3(O)CCCC3)cnc2O[C@@H]1CN(C)C(=O)C1CCC1	1.3	25.6	3.0	-12.2	-1.0	-0.1
CCCN1C[C@@H](C)[C@@H](OC)CN(C)C(=O)c2cc(NC(=O)C3CCOCC3)ccc2OC[C@H]1C	-4.1	-3.2	0.0	26.2*	0.0	0.2
C[C@@H]1CN([C@H](C)CO)C(=O)Cc2cc(NC(=O)C3CC3)ccc2O[C@@H]1CN(C)S(=O)(=O)c1ccccc1	9.3	21.6	nt	-1.5	-0.7	0.0

Bioassay records deposited in PubChem by Broad Institute.
